{"source": "paper PMC5954213", "about": "(Molecular pharmaceutics, 2018)", "key": {"ova s/c mice [1]": {"system": "ova s/c mice", "assay": "Mucin volume density in lung sections", "type": "in vivo, mouse"}, "ova s/c BALB/c mice [2]": {"system": "ova s/c BALB/c mice", "assay": "Airway hyperresponsiveness", "type": "in vivo, mouse"}, "ova s/c BALB/c mice [3]": {"system": "ova s/c BALB/c mice", "assay": "Quantification of airway inflammatory cells in BALF by flow cytometry", "type": "in vivo, mouse"}, "[4]": {"assay": "Mouse plasma protein binding", "type": "in vitro ADME"}, "[5]": {"system": "CD4+ T lymphocytes isolated from ova s/c mice", "assay": "Automated patch clamp with CD4+ T lymphocytes in the presence of 600 nM GABA", "type": "cell-based, mouse", "procedure,_shortened": "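Splenic CD4+ T cells from ova s/c BALB/c mice were magnetically enriched after RBC lysis, then suspended at 5x10^6 cells/ml in extracellular solution (pH 7.4) with CsCl-based intracellular solution (pH 7.2). Automated whole-cell patch clamp was held at −80 mV. Test compound (final DMSO 0.1%) was applied for 3 s with 600 nM GABA, which was set as 100%. Eight independent runs, n = 12. EC50 and top came from a sigmoidal fit.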"}, "[6]": {"assay": "Pharmacokinetic profile in mouse blood, lungs and brain", "type": "in vivo", "procedure,_shortened": "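Mice received a single oral gavage of 25 mg/kg test compound, suspended by grinding with PEG and then adding 2% HPMC (final vehicle 2% HPMC, 2.5% PEG). Blood, lung and brain were sampled over time and analysed by LC-MS/MS. Tmax, Cmax, AUC and elimination rate constant were calculated from the concentration-time profiles.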"}, "[7]": {"assay": "In vitro microsomal stability, human", "type": "in vitro ADME"}, "[8]": {"system": "guinea pig airway smooth muscle contracted with 1 μM substance P", "assay": "Relaxation of substance P-contracted guinea pig tracheal rings"}, "[9]": {"assay": "In vitro microsomal stability, mouse", "type": "in vitro ADME"}, "ova s/c mice [10]": {"system": "ova s/c mice", "assay": "EdU staining of lung sections", "type": "in vivo, mouse", "settings": "100 mg/kg; compared to vehicle-treated ova s/c mice", "procedure,_shortened": "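Ova s/c mice were dosed orally with test compound 100 mg/kg b.i.d. for 5 days or with vehicle. They received EdU 100 mg/kg i.p. once and were euthanized 4 h later. Lungs were formalin-fixed and paraffin-embedded, and 6 μm sections were permeabilized with 0.5% Triton X-100 for 20 min. EdU was click-labelled with Alexa Fluor 488 azide for 30 min in the dark, with Hoechst 33342 counterstain. Sections were read by fluorescence microscopy.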"}, "ova s/c mice [11]": {"system": "ova s/c mice", "assay": "Cytokine expression in lung homogenate", "type": "in vivo, mouse", "settings": "100 mg/kg p.o. twice daily 5 days", "procedure,_shortened": "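Male Balb/c mice were ova/alum-sensitized i.p. on days 0, 7 and 14, then challenged i.n. with ova for 5 days. During challenge they received test compound 100 mg/kg or vehicle (2% HPMC, 2.5% PEG) by oral gavage b.i.d. for 5 days. Snap-frozen whole lung was homogenized in T-PER with protease inhibitors and spun 10,000 rpm for 5 min. Supernatant went to a Th1/Th2/Th17 cytometric bead array on flow cytometry. n = 10/group, one-way ANOVA versus vehicle.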"}, "mice": {"system": "mice", "assay": "Sensorimotor coordination study using a rotarod apparatus", "type": "in vivo, mouse", "settings": "100 mg/kg oral; 15 rpm, 3 minutes, three time points", "procedure,_shortened": "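Mice were dosed orally with 100 mg/kg test compound or vehicle (2% HPMC, 2.5% PEG), n = 9. They were tested on a rotarod at 15 rpm for up to 3 min at three time points, and time balanced was recorded. The control was diazepam 5 mg/kg i.p. in 5% DMSO/35% propylene glycol/60% PBS.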"}, "peripheral GABAAR": {"system": "peripheral GABAAR", "assay": "NIMH Psychoactive Drug Screening Program", "type": "binding", "settings": "10 μM"}, "α1-3,5β3γ2 GABAARs": {"system": "α1-3,5β3γ2 GABAARs", "type": "cell-based", "settings": "0.1 μM or 1 μM, current evoked by GABA", "procedure,_shortened": "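Cells were transiently transfected with the indicated α subunit plus β3 and γ2L. Mean enhancement of the GABA-evoked current by 0.1 or 1 μM test compound was measured by patch clamp, n = 5, mean ± SEM.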"}}, "note": "Entries after “also recorded” stand apart in the source; their conditions may differ.", "data": [{"smiles": "OCc1cc(C(O)CNCCCCCCOCCCCc2ccccc2)ccc1O", "note": "(stereo not shown) [salmeterol, reference compound]", "values": [{"measurement": "mucous levels in the airways", "setting": "ova s/c mice [1]; 1 mg/kg b.i.d. 5 days", "result": "no effect"}, {"measurement": "effect on AHR (sRaw)", "setting": "ova s/c BALB/c mice [2]; 1 mg/kg p.o. b.i.d. 5 days", "result": "no anti-AHR effect"}, {"measurement": "effect on AHR (sRaw)", "setting": "ova s/c BALB/c mice [2]; single oral dose 10 mg/kg acutely before measurement (data not shown)", "result": "without any significant effect on AHR"}, {"measurement": "BALF eosinophil population", "setting": "ova s/c BALB/c mice [3]; 1 mg/kg p.o. b.i.d. 5 days", "result": "no significant effect"}, {"measurement": "BALF macrophage population", "setting": "ova s/c BALB/c mice [3]; 1 mg/kg p.o. b.i.d. 5 days", "result": "no significant effect"}, {"measurement": "number of BALF CD4+ T cells", "setting": "ova s/c BALB/c mice [3]; 1 mg/kg p.o. b.i.d. 5 days", "result": "reduced"}, {"measurement": "total inflammatory cells (leukocyte numbers) in BALF", "setting": "ova s/c BALB/c mice [3]; 1 mg/kg p.o. b.i.d. 5 days", "result": "did not significantly change"}]}, {"smiles": "C[C@H]1N=C(c2ccccc2F)c2cc(Br)ccc2-n2cnc(C(=O)O)c21", "note": "[MIDD0301]", "values": [{"measurement": "plasma protein binding", "setting": "[4]", "result": 88, "unit": "%"}, {"measurement": "mucous production in the airways (mucin volume density)", "setting": "ova s/c mice [1]; 20 mg/kg b.i.d. 5 days", "result": "did not produce a significant change"}, {"measurement": "mucous production in the airways (mucin volume density)", "setting": "ova s/c mice [1]; 50 mg/kg b.i.d. 5 days", "result": "did not produce a significant change"}, {"measurement": "mucous production in the airways (mucin volume density)", "setting": "ova s/c mice [1]; 100 mg/kg b.i.d. 5 days", "result": "did not produce a significant change"}, {"measurement": "concentration at which current change saturated", "setting": "[5]; 600 nM GABA", "result": 100, "unit": "nM"}, {"measurement": "maximal potentiation", "setting": "[5]; 600 nM GABA = 100 %", "result": 512, "unit": "%"}, {"measurement": "EC50", "setting": "[5]; read-out: EC50 of current potentiation, 600 nM GABA", "result": 17, "unit": "nM"}, {"measurement": "blood brain barrier penetration", "setting": "[6]; 25 mg/kg single oral", "result": "Poor"}, {"measurement": "Tmax", "setting": "[6]; blood and lung, 25 mg/kg single oral", "result": "≤ 0.667", "unit": "h"}, {"measurement": "AUC", "setting": "[6]; blood, 25 mg/kg single oral", "result": 2087.1, "unit": "µg·min/g"}, {"measurement": "Cmax", "setting": "[6]; blood, 25 mg/kg single oral", "result": 8.24, "unit": "µg/g"}, {"measurement": "half-life", "setting": "[6]; blood, 25 mg/kg single oral", "result": 13.9, "unit": "h"}, {"measurement": "rate of elimination", "setting": "[6]; blood, 25 mg/kg single oral", "result": 0.001, "unit": "min⁻¹"}, {"measurement": "AUC", "setting": "[6]; brain, 25 mg/kg single oral", "result": 107.7, "unit": "µg·min/g"}, {"measurement": "elimination rate compared with blood", "setting": "[6]; lung tissue, 25 mg/kg single oral", "result": "somewhat faster"}, {"measurement": "AUC", "setting": "[6]; lung, 25 mg/kg single oral", "result": 1390.5, "unit": "µg·min/g"}, {"measurement": "Cmax", "setting": "[6]; lungs, 25 mg/kg single oral", "result": 4.39, "unit": "µg/g"}, {"measurement": "half-life", "setting": "[6]; pharmacokinetic studies, as stated in abstract", "result": "~14", "unit": "h"}, {"measurement": "microsomal stability t1/2", "setting": "[7]", "result": 25.77, "unit": "h"}, {"measurement": "effect on AHR (sRaw)", "setting": "ova s/c BALB/c mice [2]; 20 mg/kg p.o. b.i.d. 5 days, 12.5 mg/ml methacholine", "result": "downward trend; also recorded: did not reduce AHR significantly"}, {"measurement": "effect on AHR (sRaw)", "setting": "ova s/c BALB/c mice [2]; 50 mg/kg p.o. b.i.d. 5 days, 12.5 mg/ml methacholine", "result": "sufficient to overcome induced AHR"}, {"measurement": "effect on AHR (sRaw)", "setting": "ova s/c BALB/c mice [2]; 100 mg/kg p.o. b.i.d. 5 days, 12.5 mg/ml nebulized methacholine", "result": "significantly reduced AHR"}, {"measurement": "time to partial relaxation of muscle constriction", "setting": "[8]; 25 μM in organ bath", "result": "≤ 15", "unit": "min"}, {"measurement": "reversibility of relaxation effect", "setting": "[8]; ASM washed with buffer and contracted again with substance P", "result": "reversible"}, {"measurement": "pharmaceutically active concentration in tissue", "setting": "[8]; assuming tracheal concentration is 10% of organ bath concentration", "result": "single digit micromolar concentration"}, {"measurement": "smooth muscle relaxation compared with compound 2", "setting": "[8]; comparison with compound 2 data of ref 13", "result": "more pronounced smooth muscle relaxation"}, {"measurement": "concentration giving significant relaxation of pre-contracted smooth muscle", "setting": "[8]; substance P 1 μM, 60 minute assay, vs vehicle 0.1% DMSO", "result": "≥ 25", "unit": "µM"}, {"measurement": "microsomal stability t1/2", "setting": "[9]", "result": 9.15, "unit": "h"}, {"measurement": "EdU cell staining of lung sections (alveolar region)", "setting": "ova s/c mice [10]", "result": "reduced cell staining"}, {"measurement": "number of BALF CD4+ T cells", "setting": "ova s/c BALB/c mice [3]; 20 mg/kg p.o. b.i.d. 5 days", "result": "significantly reduced"}, {"measurement": "number of BALF CD4+ T cells", "setting": "ova s/c BALB/c mice [3]; 50 mg/kg p.o. b.i.d. 5 days", "result": "significantly reduced"}, {"measurement": "BALF F4/80+ cells (macrophages)", "setting": "ova s/c BALB/c mice [3]; 100 mg/kg p.o. b.i.d. 5 days", "result": "reduced their numbers significantly"}, {"measurement": "BALF Siglec F+ cell population (eosinophils/alveolar macrophages)", "setting": "ova s/c BALB/c mice [3]; 100 mg/kg p.o. b.i.d. 5 days", "result": "reduced their numbers significantly"}, {"measurement": "number of BALF CD4+ T cells", "setting": "ova s/c BALB/c mice [3]; 100 mg/kg p.o. b.i.d. 5 days", "result": "significantly reduced"}, {"measurement": "total inflammatory cells (CD45+) in BALF", "setting": "ova s/c BALB/c mice [3]; 100 mg/kg p.o. b.i.d. 5 days", "result": "significant suppression"}, {"measurement": "IFN-γ concentration in lung homogenates", "setting": "ova s/c mice [11]", "result": "not altered significantly"}, {"measurement": "IL-2 concentration in lung homogenates", "setting": "ova s/c mice [11]", "result": "not altered significantly"}, {"measurement": "IL-6 concentration in lung homogenates", "setting": "ova s/c mice [11]", "result": "not altered significantly"}, {"measurement": "IL-10 expression in the lung", "setting": "ova s/c mice [11]", "result": "not significantly altered"}, {"measurement": "IL-17A levels in lung homogenates", "setting": "ova s/c mice [11]", "result": "significantly reduced"}, {"measurement": "lung TNF-α levels", "setting": "ova s/c mice [11]", "result": "decreased"}, {"measurement": "IL-4 levels in lung homogenates", "setting": "ova s/c mice [11]; vs vehicle-treated ova s/c mice", "result": "reduced"}, {"measurement": "sensorimotor inhibition on rotarod", "setting": "mice", "result": "absence of sensorimotor inhibition"}, {"measurement": "binding", "setting": "peripheral GABAAR", "result": "no significant binding"}, {"measurement": "activation of GABAARs among alpha subtypes tested", "setting": "α1-3,5β3γ2 GABAARs", "result": "activating GABAARs strongly"}]}]}
